In article PMC4409786 (Cancer discovery, 2014):
Structures can show the parent of a compound that is named as a salt. Blank lines part the entries; values can stand above or below the compound they belong to.

Experiments:
hepsin = hepsin (Homo sapiens, UniProt P05981); assay: Hepsin protease inhibition with optimal peptide substrate; format: biochemical
In short: (§1)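 Each enzyme is assayed with its optimal peptide substrate, and substrate concentrations are determined after 30 minutes.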

matriptase = target: T1, matriptase (Homo sapiens, UniProt Q9Y5Y6); assay: Matriptase protease inhibition with optimal peptide substrate; format: biochemical
T1 sequence (Q9Y5Y6 1-855): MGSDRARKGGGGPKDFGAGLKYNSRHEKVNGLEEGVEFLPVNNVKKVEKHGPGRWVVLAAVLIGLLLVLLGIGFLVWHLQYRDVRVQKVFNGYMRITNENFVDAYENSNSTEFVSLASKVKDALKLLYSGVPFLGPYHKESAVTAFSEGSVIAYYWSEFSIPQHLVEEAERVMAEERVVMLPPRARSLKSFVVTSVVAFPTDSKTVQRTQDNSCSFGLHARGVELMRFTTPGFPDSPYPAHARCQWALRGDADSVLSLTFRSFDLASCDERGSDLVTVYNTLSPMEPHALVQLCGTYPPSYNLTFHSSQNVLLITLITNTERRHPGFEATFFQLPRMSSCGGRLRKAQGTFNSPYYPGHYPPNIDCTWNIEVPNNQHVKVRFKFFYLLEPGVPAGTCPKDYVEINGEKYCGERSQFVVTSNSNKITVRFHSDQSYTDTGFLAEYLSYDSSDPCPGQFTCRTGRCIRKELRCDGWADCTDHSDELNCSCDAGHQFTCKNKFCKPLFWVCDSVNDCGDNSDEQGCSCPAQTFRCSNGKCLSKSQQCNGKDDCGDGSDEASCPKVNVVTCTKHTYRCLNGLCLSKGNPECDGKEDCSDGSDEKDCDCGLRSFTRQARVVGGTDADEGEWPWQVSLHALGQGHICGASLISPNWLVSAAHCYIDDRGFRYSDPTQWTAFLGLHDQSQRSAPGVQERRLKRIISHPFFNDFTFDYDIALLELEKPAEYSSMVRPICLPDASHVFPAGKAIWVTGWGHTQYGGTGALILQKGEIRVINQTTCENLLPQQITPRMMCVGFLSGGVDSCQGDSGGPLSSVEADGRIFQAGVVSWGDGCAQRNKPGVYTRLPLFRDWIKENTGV
In short: as §1

trypsin = assay: Trypsin inhibition; format: biochemical; conditions: read-out: IC50 for trypsin
thrombin = thrombin (Homo sapiens, UniProt P00734); assay: Thrombin inhibition; format: biochemical
LNCaP cells [1] = assay: In vitro cell toxicity, LNCaP; format: cell-based; conditions: 48-hour, 0μM to 250μM
DU145 cells [2] = assay: In vitro cell toxicity, DU145; format: cell-based; conditions: DU145, 48-hour, 0μM to 250μM
PC3 cells = assay: In vitro cell toxicity, PC3; format: cell-based; conditions: PC3, 48-hour, 0μM to 250μM
HepG2 cells = assay: In vitro cell toxicity, HepG2; format: cell-based; conditions: HepG2, 48-hour, 0μM to 250μM
DU145^TMPRSS2 cells = assay: Matrigel invasion assay, HGF-promoted; format: cell-based; conditions: DU145^TMPRSS2, p<0.01
In short: (§2)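 TMPRSS2 coding sequence is cloned and transfected into DU145 or PC3 cells, and stable lines are selected with antibiotic; vector-transfected cells are the controls. Invasion through Matrigel is measured with a commercial 96-well invasion kit, under standard culture (serum) conditions or with added HGF, alongside serum-free medium.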

PC-3^TMPRSS2 cells = assay: Matrigel invasion assay, HGF-promoted; format: cell-based; conditions: PC-3^TMPRSS2, p<0.01
In short: as §2

LNCaP cells [3] = assay: HGF-induced invasion assay; format: cell-based; conditions: natively express TMPRSS2, p<0.01
In short: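 Invasion through basement-membrane matrix, measured with a commercial 96-well invasion kit. LNCaP cells are exposed to exogenous paracrine-acting HGF and compared with serum-free medium.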

C4-2B cells = assay: HGF-induced invasion assay; format: cell-based; conditions: natively express TMPRSS2, p<0.01
TRAMP mice = assay: In vivo treatment of TRAMP mice: primary tumor and spontaneous metastasis; parameters: species or system mouse; conditions: 30mg/kg intraperitoneal three times per week, p=0.04 versus vehicle
DU145 cells [4] = assay: DU145 invasion with prostate fibroblast conditioned medium and TMPRSS2; format: cell-based
prostate bone metastasis = conditions: human clinical trials ref 42; cited from earlier work

Sequence of hepsin (P05981 whole entry): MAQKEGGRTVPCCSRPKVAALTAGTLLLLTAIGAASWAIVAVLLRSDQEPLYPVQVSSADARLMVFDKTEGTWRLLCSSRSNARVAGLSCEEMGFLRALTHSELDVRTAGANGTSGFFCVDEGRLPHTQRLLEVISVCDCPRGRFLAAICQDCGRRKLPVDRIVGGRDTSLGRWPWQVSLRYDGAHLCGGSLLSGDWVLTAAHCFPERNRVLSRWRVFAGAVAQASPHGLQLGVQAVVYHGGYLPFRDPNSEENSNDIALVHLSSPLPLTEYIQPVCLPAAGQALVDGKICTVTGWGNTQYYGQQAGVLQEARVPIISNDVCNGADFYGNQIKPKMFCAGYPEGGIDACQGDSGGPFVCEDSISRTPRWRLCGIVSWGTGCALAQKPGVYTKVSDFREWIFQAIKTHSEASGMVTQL

IC50 (hepsin): 35 µM
IC50 (matriptase): 58 µM
IC50 (trypsin): > 100 µM
IC50 (thrombin): > 100 µM
SMILES: CN(Cc1cc(Br)cc(Br)c1N)C1CCCCC1 [BHH, bromhexine hydrochloride]
toxicity (LNCaP cells [1]): No significant toxicity
toxicity (DU145 cells [2]): No significant toxicity
toxicity (PC3 cells): No significant toxicity
toxicity (HepG2 cells): No significant toxicity
migration and invasion phenotypes promoted by HGF (DU145^TMPRSS2 cells): significantly reduced
migration and invasion phenotypes promoted by HGF (PC-3^TMPRSS2 cells): significantly reduced
HGF-induced invasion (LNCaP cells [3]): significantly attenuated
HGF-induced invasion (C4-2B cells): significantly attenuated
incidence of distant metastasis to lung and liver sites (TRAMP mice): 20%

SMILES: Cc1[nH]c(/C=C2\C(=O)Nc3ccc(S(=O)(=O)N(C)c4cccc(Cl)c4)cc32)c(C)c1C(=O)N1CCN(C)CC1 [SU11274]
increase of cellular invasion by fibroblast conditioned medium and TMPRSS2 (DU145 cells [4]): abolished

SMILES: COc1cc2nccc(Oc3ccc(NC(=O)C4(C(=O)Nc5ccc(F)cc5)CC4)cc3)c2cc1OC [cabozantinib]
prostate bone metastasis response (prostate bone metastasis): Striking regressions
